High-throughput results: PubChem BioAssay, several laboratories
PRMT1 FP inh: PRMT1 methyltransferase inhibitors, primary screen, biochemical, fluorescence polarization; Protein arginine N-methyltransferase 1 (Homo sapiens), Q99873; recombinant PRMT1, activity-based probe fluorescence polarization; inhibition, % at 2.79 µM; 370,000 tested, 1.3% active; AID 652257, 2013;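 active = inhibition above about 21% made by adding two undisclosed values, limit read from the data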
PAD4 inh: human PAD4 inhibitors, primary screen, biochemical, fluorescence polarization, 1536-well format; Protein-arginine deiminase type-4 (Homo sapiens), Q9UM07; recombinant PAD4, RCA probe fluorescence polarization; inhibition, % at 6.36 µM; 330,000 tested, 0.41% active; AID 485272, 2010;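 active = percent inhibition above a cutoff equal to the mean of all tested compounds plus 3 SD, cut at about 15% in these data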;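 note: 0% = PAD4 with RCA probe and DMSO and 100% = probe without PAD4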
TDP2 inh: human TDP2 enzyme inhibitors, primary screen, biochemical, epi absorbance, recombinant enzyme; AID 720702, 2013; T5PNP hydrolysis, p-nitrophenol absorbance 415 nm; Tyrosyl-DNA phosphodiesterase 2 (Homo sapiens), O95551; 370,000 tested, 0.34% active; inhibition, % at 12.8 µM;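 active = inhibition above the mean of all tested compounds plus 3 SD, set per campaign, cut at about 25% in these data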;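 note: 0% = DMSO with enzyme and 100% = buffer with substrate but no TDP2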
Target sequence (O95551 whole entry, looked up): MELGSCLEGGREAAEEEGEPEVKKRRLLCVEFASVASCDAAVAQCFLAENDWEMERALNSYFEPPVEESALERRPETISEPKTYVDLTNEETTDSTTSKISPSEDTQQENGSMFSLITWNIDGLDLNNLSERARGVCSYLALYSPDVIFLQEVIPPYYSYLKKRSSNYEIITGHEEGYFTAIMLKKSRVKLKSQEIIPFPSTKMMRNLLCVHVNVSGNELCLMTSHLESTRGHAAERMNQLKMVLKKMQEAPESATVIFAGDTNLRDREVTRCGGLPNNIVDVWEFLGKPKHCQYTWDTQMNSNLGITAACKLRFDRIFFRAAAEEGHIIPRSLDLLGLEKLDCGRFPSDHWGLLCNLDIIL
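Test system: human TDP2 enzyme; Input: 120 nM TDP2 per well; Buffer or medium: Mg2+-containing Tris-HCl buffer, pH 7.5; Reagent: 5 mM T5PNP; Dosing: 12.8 µM single point, 1% DMSO; Incubation: reaction 2 h, 37 °C; Detection: p-Nitrophenol epi absorbance; Read-out: % inhibition relative to enzyme-containing and enzyme-free wells; Replicates: single well per compound.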
GSTO1 inh: inhibitors of recombinant GSTO1, primary screen, counter-screen for RBBP9 inhibitor project, biochemical, fluorescence polarization. Glutathione S-transferase omega-1 (Homo sapiens), P78417. activity-based probe fluorescence polarization. inhibition, % at 5.96 µM. 300,000 tested, 1.1% active. AID 1974, 2009;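 active = inhibition above the campaign mean inhibition plus 3 SD, cut at about 35% in these data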;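 note: 0% = GSTO1-1 with DMSO and 100% = wells lacking GSTO1-1 enzyme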
Target sequence (P78417 whole entry, looked up): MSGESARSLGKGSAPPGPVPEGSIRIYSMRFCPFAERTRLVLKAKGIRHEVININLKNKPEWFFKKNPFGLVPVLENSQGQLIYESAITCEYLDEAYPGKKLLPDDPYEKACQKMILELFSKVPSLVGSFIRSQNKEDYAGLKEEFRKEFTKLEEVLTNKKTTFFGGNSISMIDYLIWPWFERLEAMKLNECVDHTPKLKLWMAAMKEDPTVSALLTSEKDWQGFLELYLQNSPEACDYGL
Apaf1 inhib: inhibitors of human Apaf-1 apoptosome, primary screen, biochemical, DEVD-Rh110 fluorescence, uHTS; Apoptotic protease-activating factor 1 (Homo sapiens), O14727; reconstituted apoptosome caspase-3 activity; inhibition, % at 20 µM; 330,000 tested, 0.71% active; AID 489030, 2010; active = inhibition of at least 40% at 20 µM;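 note: plate controls were DMSO wells for no effect and DEVD-CHO caspase inhibitor wells for full effect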
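detection = Rh110 fluorescence intensity | test system = biochemical Apaf-1 apoptosome reconstitution | also added = cytochrome c and DEVD-Rh110 substrate | schedule = 30 min plus 50 min, RT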
PAD4 FP conf: human PAD4 inhibitors, confirmation, biochemical, fluorescence polarization. shares compounds with PAD4 inh. AID 488796, 2010. inhibition, % at 6.36 µM. recombinant PAD4, RCA probe fluorescence polarization. 1,200 tested, 28% active;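 active = mean inhibition across replicates above the hit cutoff set by the earlier primary screen, cut at about 15% in these data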;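 note: inhibitors block active-site labeling by the probe so polarization falls; 0% = PAD4 with probe and DMSO and 100% = probe without PAD4 enzyme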
Apaf-1 inh conf: Apaf-1 inhibitors, single-dose retest, confirmation, biochemical, fluorescence, DEVD-Rh110, 20 µM; shares compounds with Apaf1 inhib; reconstituted apoptosome, caspase-3 DEVD-Rh110 fluorescence; inhibition, % at 20 µM; 1,800 tested, 25% active; AID 504614, 2011;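 active = mean inhibition of at least 40% at 20 µM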;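 note: plate controls were DMSO wells for no effect and DEVD-CHO caspase inhibitor control wells for full effect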
Rh110 interf inh: Rh110 fluorescence interference by putative Apaf-1 inhibitors, confirmation, artefact control for Apaf-1 inhibitor project, biochemical, 20 µM; shares compounds with Apaf1 inhib; quenched caspase reaction; activation (fluorescence interference), % at 20 µM; 1,800 tested, under 10 active; AID 504615, 2011;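 active = signal rise of 40% or more at 20 µM, treated as a fluorescence artifact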
Apaf1 inh interf: fluorescence interference of Apaf-1 inhibitor hits, dose response, artefact control for Apaf-1 inhibitor project; shares compounds with Apaf1 inhib; fluorescence interference counterscreen, Apaf-1 assay format; IC50, µM; 460 tested, under 10 active; AID 588538, 2011; call rule not given here
Starred values were filed as active, the others as inactive; nt = not tested or not shown. This is a sample that favours compounds with a hit; in the whole collection about 2.6% have one here.

SMILES | PRMT1 FP inh | PAD4 inh | TDP2 inh | GSTO1 inh | Apaf1 inhib | PAD4 FP conf | others
O=C(O)c1cc(S(=O)(=O)Nc2ccc3oc(=O)sc3c2)ccc1O | 85.8* | 36.5* | 0.2 | 59.8* | 5.9 | 18.7*
O=C(O)/C(=C\c1cccc(F)c1)c1ccc(S(=O)(=O)N2CCCCC2)s1 | 2.8 | 1.6 | 10.3 | -2.1 | 10.7 | nt
COc1ccc2ccccc2c1C(O)c1nccn1C (stereo unspecified) | 85.3* | 26.3* | 16.8 | 35.7* | 40.7* | 39.2* | Apaf-1 inh conf=10.4;Rh110 interf inh=-2.2
C(=Nc1ccc(Nc2ccccc2)cc1)c1ccc2ccccc2c1 | nt | 24.1* | nt | 34.0 | nt | 2.7
CC1=NN(c2ccc(Cl)cc2)C(=O)C1C(c1ccccc1O)c1c(C)[nH]n(-c2ccc(Cl)cc2)c1=O (stereo unspecified) | nt | 66.8* | nt | 72.2* | 97.2* | -7.6 | Apaf-1 inh conf=42.1*;Rh110 interf inh=3.5;Apaf1 inh interf=>100
CSCCC(c1nc2ccccc2[nH]1)n1c(=O)c(-c2cccnc2)nc2ccccc21 (stereo unspecified) | 9.1 | nt | -4.4 | nt | nt | nt
CN(CCO)c1nc(N)c2c(N)nc3c(c2c1C#N)CC(=O)N3C1CCCC1 | nt | 15.9* | nt | 13.9 | 98.3* | 2.9 | Apaf-1 inh conf=21.4;Rh110 interf inh=-0.6
Cc1c(NC(=O)C(C)OC(=O)c2cc(-c3cccc4ccccc34)nc3ccccc23)c(=O)n(-c2ccccc2)n1C (stereo unspecified) | 1.1 | 18.6* | 0.6 | 7.6 | 26.7 | 3.8
CC(=O)N(/N=C1\Sc2ccccc2C1=O)c1ccccc1 | 6.3 | nt | 4.3 | nt | nt | nt
O=C(c1ccc([N+](=O)[O-])cc1)N1CCN(C(=O)c2ccco2)CC1 | -1.8 | 3.3 | 4.3 | 3.5 | -1.4 | nt
N#CCSc1nc2cc(C(=O)N3CCC(C(N)=O)CC3)ccc2c2nc3ccccc3n12 | nt | 21.9* | nt | 0.5 | -6.9 | 25.1*
COCCN1C(=O)CCC1(C)c1nnnn1Cc1ccccc1 (stereo unspecified) | -2.7 | nt | -3.5 | nt | nt | nt
O=C(COC(=O)c1ccc([N+](=O)[O-])s1)c1ccc[nH]1 | -5.9 | 25.2* | 35.1* | nt | 33.4 | 2.4
CCOc1ccc(N=C2NN=C(c3cc(C)n(CC4CCCO4)c3C)CS2)cc1 (stereo unspecified) | -0.7 | -1.0 | -3.2 | -3.0 | 4.7 | nt
Oc1ccc(C=Nc2cccc3ncccc23)c(O)c1 | 5.4 | 15.6* | 9.0 | 14.6 | 86.7* | 5.3 | Apaf-1 inh conf=5.5;Rh110 interf inh=-91.4
CCOc1ccc(NC(=O)CSc2nncc(=O)n2N)cc1 | 34.2* | 15.2* | 0.4 | 18.5 | 9.1 | 6.8
O=C(NCCCc1ccccc1)C1CCN(c2nc(-c3ccc(Br)cc3)cs2)CC1 | 0.4 | nt | -4.7 | nt | nt | nt
O=C(O)CCNc1ccc(NCCC(=O)O)c2c1C(=O)c1ccccc1C2=O | 27.4* | 22.2* | 3.5 | 17.9 | -12.2 | 10.5
CS(=O)(=O)c1cccc(C(=O)NCc2ccccc2)c1 | 11.4 | 34.7* | 6.3 | -0.5 | -9.2 | 4.6
CCn1c(=O)c(-c2cc(=O)[nH][nH]2)c(O)c2ccccc21 | 7.1 | 7.6 | -8.2 | 14.5 | 2.9 | nt
CC1(C(=O)NS(C)(=O)=O)CCN1C(=O)C/C=C/c1ccccc1 (stereo unspecified) | 0.7 | nt | 7.9 | nt | nt | nt
COC(=O)[C@@]12CCCCC3=C1N(CCC3)C(=O)[C@H]2CC(=O)N1CCOCC1 | 2.9 | nt | -4.1 | nt | nt | nt
COc1ccc(NC(=O)CN(c2ccc(OC)cc2)S(=O)(=O)c2ccc(OC)c(OC)c2)cc1 | 2.0 | -3.3 | -2.5 | 6.6 | 11.4 | nt
CC1(OC(=O)c2ccco2)C(=O)C=C2C=C(C3CC3)OC=C2C1=O (stereo unspecified) | 18.3 | 19.8* | 12.2 | 30.4 | 1.8 | 10.6
